The nature of series [1]: Immunosuppressive activity in BALB/c mouse splenocytes assessed as inhibition of CD3/CD28-induced cell proliferation at 5 ug/mL after 48 hrs by MTT assay. The class given is functional. Particulars: Splenocyte. The gist of the method:
(§1)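 Splenocytes from 6 to 8 week-old BALB/c mice (erythrocytes lysed with ammonium chloride, washed in PBS/2% FBS) plated at 5 × 10⁵ cells/well in RPMI 1640 with 10% FBS and antibiotics; CD3/CD28 co-stimulation with compound ([…] as printed for single-concentration screen, or a concentration series for IC50) for 48 h; survival by MTT.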

Series [2] can be described thus: Immunosuppressive activity in BALB/c mouse splenocytes assessed as inhibition of CD3/CD28-induced cell proliferation after 48 hrs by MTT assay. The following applies: Splenocyte. It counts as functional, cell-based. The gist of the method: as §1
In the next series the test system is Splenocyte. The series can be described thus: Cytotoxicity against CD3/CD28-induced BALB/c mouse splenocytes at 1 to 10 ug/mL after 48 hrs by MTT assay. It counts as functional, cell-based. The gist of the method: (§2)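 Spleen cells from 6 to 8 week-old BALB/c mice, single-cell suspension, erythrocytes depleted with ammonium chloride, washed in PBS/2% FBS; 5 × 10⁵ cells/well in RPMI 1640 with 10% FBS, penicillin, streptomycin; unstimulated or CD3/CD28-co-stimulated cells exposed to varied compound concentrations for 48 h; viability by MTT. Compounds from DMSO stocks diluted in RPMI-1640/10% FBS.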
In general terms: Formazan colour is commonly taken as a measure of viable cells.

Series [3] is described as follows: Cytotoxicity against BALB/c mouse splenocytes at 1 to 10 ug/mL after 48 hrs by MTT assay. The class given is cell-based. The following applies: splenocyte. In short, it runs like this: as §2

This passage reports inhibition, IC50 and Activity results from ChEMBL document CHEMBL1926513, “Synthesis of novel cinnamanilides as potential immunosuppressive agents” (Eur J Med Chem, 2012).

Activity calls are given as the source filed them. The calls are words filed in the database; no cut-off is given here.

As for `CO/C(=C\c1ccc(F)cc1)C(=O)Nc1ccccc1`, the inhibition – broadly, the relative decrease from the control value, in per cent – at 5 µg/mL in series [1] was under 50%.
On to `CO/C(=C\c1ccc(F)cc1)C(=O)Nc1ccc(C(C)C)cc1`, for which, in series [1], the inhibition at 5 µg/mL is over 50%. Besides, the IC50 (in general, the concentration that gives 50% inhibition) in series [2] was determined as 4.66 µM. Besides, in the series with Splenocyte, the result was Active. Besides, the Activity entry in series [3] is “Non-toxic”.
Turning to `CO/C(=C\c1ccc(Br)cc1)C(=O)Nc1ccc(C(C)C)cc1`, the inhibition at 5 µg/mL in series [1] is under 50%.
The same measure, in the same setting: with `CO/C(=C\c1ccc(Br)cc1)C(=O)Nc1ccc(Br)cc1` the figure was under 50%.
Take `CO/C(=C\c1ccccc1)C(=O)Nc1ccc(F)cc1`: the inhibition at 5 µg/mL in series [1] was over 50%. Further, in series [2], the IC50 was 4.94 µM.
Turning to `CO/C(=C\c1ccc(Br)cc1)C(=O)Nc1ccccc1`, the inhibition at 5 µg/mL in series [1] was under 50%.
Regarding `CO/C(=C\c1ccc(F)cc1)C(=O)Nc1ccc(OC)cc1`, the inhibition at 5 µg/mL in series [1] was over 50%. In series [2], the IC50 is 13.5 µM.
For `CO/C(=C\c1ccc(OC)cc1)C(=O)Nc1ccc(Cl)cc1`, the inhibition at 5 µg/mL in series [1] is over 50%. The IC50 in series [2] is 14.7 µM.
As for `CO/C(=C\c1ccc(F)cc1)C(=O)Nc1ccc(C)cc1`, the inhibition at 5 µg/mL in series [1] is under 50%.
For `CO/C(=C\c1ccccc1)C(=O)Nc1ccc(Cl)cc1`, in series [1], the inhibition at 5 µg/mL is over 50%. Also, the IC50 in series [2] is 17 µM.
As to `CO/C(=C\c1ccccc1)C(=O)Nc1ccc(Br)cc1`, the inhibition at 5 µg/mL in series [1] was under 50%.
For `CO/C(=C\c1ccc(OC)cc1)C(=O)Nc1ccc(C(C)C)cc1`, the inhibition at 5 µg/mL in series [1] was under 50%.
In the case of `CO/C(=C\c1ccc(Cl)cc1)C(=O)Nc1ccc(C(C)C)cc1`, the inhibition at 5 µg/mL in series [1] was under 50%.
Consider `CO/C(=C\c1ccc(Br)cc1)C(=O)Nc1ccc(Cl)cc1`, for which, in series [1], the inhibition at 5 µg/mL is under 50%.
Regarding `CO/C(=C\c1ccc(Cl)cc1)C(=O)Nc1ccc(C)cc1`, the inhibition at 5 µg/mL in series [1] is over 50%. Moreover, the IC50 in series [2] was found to be 12.7 µM.
In the case of `CO/C(=C\c1ccc(Cl)cc1)C(=O)Nc1ccc(F)cc1`, the inhibition at 5 µg/mL in series [1] was over 50%. For the same molecule, in series [2], the IC50 turned out to be 14 µM.
Take `CO/C(=C\c1ccc(Br)cc1)C(=O)Nc1ccc(C)cc1`: the inhibition at 5 µg/mL in series [1] was over 50%. In addition, in series [2], the IC50 turned out to be 12.9 µM.
Turning to `CO/C(=C\c1ccc(Cl)cc1)C(=O)Nc1ccc(OC)cc1`, the inhibition at 5 µg/mL in series [1] was under 50%.
Same read-out and setting: the value for `CO/C(=C\c1ccc(Cl)cc1)C(=O)Nc1ccc(Cl)cc1` was under 50%.
For the molecule `CO/C(=C\c1ccc(OC)cc1)C(=O)Nc1ccc(C)cc1`, the inhibition at 5 µg/mL in series [1] is over 50%. In addition, the IC50 in series [2] turned out to be 0.94 µM. The result in the series on Splenocyte was Active. Further, the Activity result in series [3] is on record as “Non-toxic”.
Consider `CO/C(=C\c1ccc(OC)cc1)C(=O)Nc1ccc(OC)cc1`, for which the inhibition at 5 µg/mL in series [1] was under 50%.
On the same count and under the same terms, with `CO/C(=C\c1ccc(F)cc1)C(=O)Nc1ccc(Br)cc1` the figure was under 50%; with `CO/C(=C\c1ccc(Br)cc1)C(=O)Nc1ccc(OC)cc1`, under 50%.
Take `CO/C(=C\c1ccccc1)C(=O)Nc1ccc(OC)cc1`: the inhibition at 5 µg/mL in series [1] was under 50%.
On to `CO/C(=C\c1ccc(OC)cc1)C(=O)Nc1ccc(F)cc1`, for which, in series [1], the inhibition at 5 µg/mL was under 50%.
Turning to `CO/C(=C\c1ccc(Cl)cc1)C(=O)Nc1ccc(Br)cc1`, the inhibition at 5 µg/mL in series [1] was over 50%. Also, the IC50 in series [2] worked out at 11 µM.
Consider `CO/C(=C\c1ccc(F)cc1)C(=O)Nc1ccc(F)cc1`, for which the inhibition at 5 µg/mL in series [1] is under 50%.
Same read-out and setting: the value for `CO/C(=C\c1ccc(Cl)cc1)C(=O)Nc1ccccc1` was under 50%; that for `CO/C(=C\c1ccc(OC)cc1)C(=O)Nc1ccccc1` was under 50%.
For the molecule `CO/C(=C\c1ccc(OC)cc1)C(=O)Nc1ccc(Br)cc1`, in series [1], the inhibition at 5 µg/mL was over 50%. In addition, in series [2], the IC50 was found to be 1.77 µM. Further, the outcome in the series on Splenocyte was Active. The Activity result in series [3] is given as “Non-toxic”.
For `CO/C(=C\c1ccccc1)C(=O)Nc1ccc(C)cc1`, the inhibition at 5 µg/mL in series [1] was over 50%. Also, the IC50 in series [2] turned out to be 16.6 µM.
For `CO/C(=C\c1ccccc1)C(=O)Nc1ccc(C(C)C)cc1`, the inhibition at 5 µg/mL in series [1] was over 50%. Besides, the IC50 in series [2] came to 3.46 µM. Also, the result with Splenocyte was Active. Besides, in series [3], the Activity entry is “Non-toxic”.
In the case of `CO/C(=C\c1ccc(F)cc1)C(=O)Nc1ccc(Cl)cc1`, in series [1], the inhibition at 5 µg/mL is over 50%. In series [2], the IC50 is 9.48 µM.
The matching figures for `CO/C(=C\c1ccccc1)C(=O)Nc1ccccc1`: over 50% and 15.2 µM.
`CO/C(=C\c1ccc(Br)cc1)C(=O)Nc1ccc(F)cc1`: the inhibition at 5 µg/mL in series [1] was under 50%.
